Screening data from PubChem BioAssay.
The list is not random: actives were taken first. Their share in the collection is about 2.9%.
MT1-MMP txn act: MT1-MMP promoter transcription activation; AID 750; activation factor at 10 µM; HT1080 MT1-MMP promoter luciferase reporter, luminescence, overnight; stronger effect = higher value; 86,000 tested, 0.16% active;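 active means activation factor of at least 2 for MT1-MMP transcription at 10 µM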
Jurkat tox 60K: cytotoxicity toward Jurkat cells; 56,000 tested, 1.2% active; inhibition, % at 4 µM; AID 463; Jurkat E6.1 viability, ATP luminescence, 48 h;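 active means inhibition above the mean inhibition of all tested compounds plus 3 SD, cut at about 28% in these data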
SF-1 act: SF-1 (human) activation. 65,000 tested, 1.9% active. CHO-K1 Gal4-SF-1 LBD luciferase reporter; % increase over DMSO SF-1-specific signal. activation, % at 10 µM;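 active means activation above the mean activation of all tested compounds plus 3 SD, cut at about 50% in these data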
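Assay system: CHO-K1 cells co-transfected with Gal4 DBD–human SF-1 LBD, 5xGal4 luciferase reporter / Input: 4,000 cells per well / Incubation: 20 h compound exposure at 37 °C after 1 h cell settling / Detection: SteadyLite luciferase luminescence / Control set: DMSO negative control and −SF1 background wells / Replication: one test per compound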
HEK293 NFkB inh: lowers PMA/ionomycin-induced NF-kB signal in HEK293 cells; HEK-293 NF-kB luciferase reporter, luminescence; inhibition, % at 3 µM; 62,000 tested, 0.21% active; AID 465;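 active means inhibition above the mean of all tested compounds plus 3 SD, cut at about 40% in these data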;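 further: 0% = stimulated DMSO wells and 100% = 10 µM reference inhibitor 5653914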
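System – HEK-293 cells with stable firefly luciferase reporter driven by four HIV NF-kB elements · Doses – one dose, 3 µM · Schedule – 1 h compound pre-incubation, 16 h PMA/ionomycin at 37 °C · Technique – luminescence from luciferase substrate reagent · Measure – percent inhibition normalized per plate to DMSO and reference-inhibitor controls · Replicates – tested once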
RORa activator: activators of human nuclear receptor RORA; AID 560; activation, % at 10 µM; 65,000 tested, 1.5% active; CHO-K1 Gal4-RORA LBD luciferase reporter, luminescence; percent increase over mock-subtracted basal signal; P35398;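 active means activation above the mean of all tested compounds plus 3 SD, cut at about 49% in these data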;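 further: 0% = DMSO-treated RORA cells and 100% = added signal equal to DMSO minus mock-transfected cells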
Target sequence (P35398 whole entry, looked up, the tested form may be a part): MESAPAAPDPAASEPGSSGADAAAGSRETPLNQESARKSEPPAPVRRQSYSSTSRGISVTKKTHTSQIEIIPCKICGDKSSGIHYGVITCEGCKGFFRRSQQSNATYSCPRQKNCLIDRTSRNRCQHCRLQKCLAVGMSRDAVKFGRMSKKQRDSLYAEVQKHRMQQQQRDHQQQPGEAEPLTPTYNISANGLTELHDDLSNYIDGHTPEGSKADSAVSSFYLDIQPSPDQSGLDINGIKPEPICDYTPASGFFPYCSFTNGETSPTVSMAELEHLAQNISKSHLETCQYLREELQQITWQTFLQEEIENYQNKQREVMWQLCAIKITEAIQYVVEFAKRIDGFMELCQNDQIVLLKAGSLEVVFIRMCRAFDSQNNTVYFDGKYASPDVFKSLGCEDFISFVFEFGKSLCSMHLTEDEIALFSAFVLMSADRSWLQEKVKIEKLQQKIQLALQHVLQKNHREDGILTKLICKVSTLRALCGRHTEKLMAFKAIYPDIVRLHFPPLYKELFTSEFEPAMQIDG
An asterisk follows results filed as active; · = no result shown.

SMILES	MT1-MMP txn act	Jurkat tox 60K	SF-1 act	HEK293 NFkB inh	RORa activator
Cc1nc2cc(Cl)c(Cl)cc2nc1C	1.4	-4	64*	9	89*
CCCc1cc(C(=O)N(C2CCCCC2)C2CCCCC2)no1	1	4	-8	8	8
C=C(C)CSc1nncn1/N=C/c1ccc(OC)cc1	1.9	-4	55*	-7	49*
COc1ccc2c(c1)S/C(=C\C(=O)c1ccncc1)N2C	1.4	-7	46	-12	58*
N#CC12CCCCC1CC1CCCCC1(C#N)N2Cc1cccnc1 (centres undefined)	1.1	·	-6	·	-13
CC(C)CNC(=O)c1cc(-c2ccc(Cl)c(Cl)c2)on1	1.4	-8	25	-20	34
CCc1ccc(OCC(=O)Nc2ccc(-c3nc4ccccc4o3)c(O)c2)cc1	1	-11	49	-10	-8
Nc1nc(CSc2ccccn2)nc(Nc2ccccc2)n1	1.1	·	58*	-38	24
O=C1CN(C(=O)c2ccccn2)c2ccccc2N1	1.1	·	4	1	-6
CCN1CCN(c2ncc3c(n2)CC(c2cc(OC)c(OC)c(OC)c2)CC3=O)CC1 (centres undefined)	0.8	80*	22	29	46
O=C1OC(NC(=O)c2ccccc2)C(n2cc(CO)nn2)=C1Cl (centres undefined)	1	-8	-19	10	-30
NC(=O)c1ccsc1NC(=O)COc1ccccc1	1.3	1	68*	-7	30
O=C(NCCN1CCOCC1)c1cc(-c2ccccc2)on1	1.2	-4	37	-12	-1
CCN(Cc1ccccc1)S(=O)(=O)c1ccc(C(=O)Nc2nnc(C3CC3)o2)cc1	1.2	101*	-20	3	-12
CCS(=O)(=O)CCSc1nc2ccccc2o1	1.1	-9	5	8	14
N#CC1=C(N)OC2=C(C(=O)CCC2)C1Cc1ccccc1 (centres undefined)	1.1	-2	-22	18	3
CN1C(=O)/C(=C/c2cn(CC(=O)N3CCCCC3)c3ccccc23)c2ccccc21	1	·	·	·	·
CN(C)c1ccnc(SCc2ccccc2Cl)c1C#N	1.3	5	8	19	8
CCOC(=O)c1c(NC(=O)Cc2cccs2)sc2c1CCCC2	1.2	-3	-16	26	-17
COc1ccccc1C(=O)Nc1ccc2c(c1)OCCO2	1.6	4	76*	-36	33
CC1=CC(C)(C)Nc2ccc(OC(=O)c3ccco3)cc21	0.2	58*	-15	45*	-11
CCOC(=O)N1CCN(C(=O)c2oc3ccc(S(=O)(=O)N4CCCCC4)cc3c2C)CC1	0.9	-1	-6	23	18
Cc1c(C)c2c(C)[nH]nc2oc1=O	2.3*	-1	16	-2	-5
N#C/C(=C/c1ccc(N2CCCCCC2)o1)c1ccc(F)cc1	1.3	99*	-19	1	-62
Nc1cccc(-c2nc3ccc(N)cc3s2)c1	0.3	18	-61	18	-57
SMILES	MT1-MMP txn act	Jurkat tox 60K	SF-1 act	HEK293 NFkB inh	RORa activator
Cc1ccc(NC(=O)Nc2cccs2)cc1	1.5	·	21	-12	54*
Cc1ccc(NC2=CC(=O)CC(c3ccco3)C2)c(N)c1 (centres undefined)	1.2	19	58*	13	50*
Cn1cc(C(=O)c2ccc(Cl)cc2)cc1-c1nc2ccccc2n1C	1.1	42*	-28	10	-11
Clc1ccc(C2C3=C(Nc4ncnn42)c2ccccc2CC3)cc1 (centres undefined)	1.1	·	·	·	·
CCCn1nc(C(=O)N2CC(=O)Nc3ccccc32)c2ccccc2c1=O	1.2	74*	19	6	15
CC(C)COc1ccc(-c2nnc(-c3ccncc3)o2)cc1	1.8	3	85*	-29	33
Cc1c(-c2nc(N)nc(Nc3ccccc3)n2)oc2ccccc12	2*	15	162*	-20	89*
COc1ccc(-c2nnc(-c3ccc(OCC(C)C)cc3)o2)cc1	1.1	·	·	·	·
COc1ccc(N2CCN(C(CNS(=O)(=O)c3cc(F)ccc3F)c3cccnc3)CC2)cc1 (centres undefined)	·	·	2	-9	-6
COc1ccc(NC(=O)c2cc(-c3ccc(C)o3)nc3ccccc23)cc1OC	1.2	15	24	8	53*
Cc1cc(C)nc(N2CCC(C(=O)NCCc3ccc(F)cc3)CC2)n1	1	4	-2	52*	-5
CC(CC(=O)c1cccs1)CC(=O)c1cccs1	1.9	10	74*	1	74*
Cn1cc(/C=N/n2cnc3scc(-c4ccc(Cl)cc4)c3c2=O)c2ccccc21	0.6	96*	-81	40*	-48
CS(=O)(=O)c1nc(-c2ccc(Br)cc2)cc(-c2ccccc2)c1C#N	0.9	·	·	·	·
Cc1ccsc1C=Nc1ccc(O)cc1	1.2	48*	-8	16	-13
c1c2c(cc3sc(N4CCOCC4)nc13)OCCO2	0.2	5	-65	33	-69
O=S(=O)(CCSc1nc2ccccc2o1)c1nc2ccccc2s1	1	64*	-10	20	-33
CC(C)(C)n1ncc2c(=O)n(CC(=O)NCCc3ccccc3)cnc21	1.4	5	32	6	-1
Cc1noc(C)c1COc1cccc(C(=O)OCC(=O)N2CC(=O)Nc3ccccc32)c1	0.9	84*	24	-4	25
COc1ccc(C(=O)NCCn2ccc3ccccc32)cc1	1.1	5	58*	-23	57*
COc1ccc(N2CCN(CC(O)COc3ccc4c(c3)CCC4)CC2)cc1 (centres undefined)	1.1	·	·	·	·
CC(=O)Cc1nsc(Nc2ccc3c(c2)OCCO3)n1	1.7	·	67*	-22	122*
Cn1nnc(NC(=O)c2cccc(OCc3ccccc3)c2)n1	1	-7	48	6	54*
CC1(C)NC(=O)N(CC(O)CN2CCCCC2)C1=O (centres undefined)	1.1	-4	51*	0	9
CCOC(=O)N1CCC2(CC1)C(C#N)=C(N)OC1=C2C(=O)CC(C)C1 (centres undefined)	1.1	·	·	·	·
SMILES	MT1-MMP txn act	Jurkat tox 60K	SF-1 act	HEK293 NFkB inh	RORa activator
CCN(CC)S(=O)(=O)c1ccc2nc(NC(=O)c3cccs3)sc2c1	1.3	2	25	3	49*
Cc1nnc(NC(=O)c2ccc(S(=O)(=O)N(C)Cc3ccccc3)cc2)o1	1.1	11	-22	20	-10
COc1ccc(-c2cc(C(F)(F)F)c3c(=O)n(-c4ccccc4)[nH]c3n2)cc1	1.1	·	·	·	·
COC(=O)c1ccc(Oc2cc(C)nc(-n3nc(C)cc3C)n2)cc1	0.5	100*	-51	37	-37
CCN1CCN(S(=O)(=O)c2cc(OC)c(Cl)cc2OC)CC1	1.2	·	·	·	·
O=C(CN1C(=O)NC2(CCCc3ccccc32)C1=O)N1CCc2ccccc2C1 (centres undefined)	1	4	2	29	-1
O=C(Nc1nc(-c2cccs2)cs1)c1ccc(S(=O)(=O)N2CCCC2)cc1	1	21	-2	22	0
